Sampled rows, rich in hits. Any-hit rate of the full collection: about 4%.
hiPSC survival: enhancers of single-cell hiPSC survival, primary screen, ATPlite luminescence | 100% = ROCK inhibitor wells, 0% = DMSO | survival enhancement, % at 20 µM | hit rate 0.044% among 360,000 | AID 602274, 2012; in the data active = survival enhancement above about 18%;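 also: cells exposed to compounds for 16 hours before the ATP read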
SENP1 FRET inh: human SENP1 catalytic domain inhibitors, primary screen, biochemical, FRET, uHTS; recombinant SENP1 catalytic domain, CyPet-SUMO1-YPet FRET cleavage; inhibition, % at 10 µM; hit rate 0.21% among 360,000; AID 624204, 2012;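 active = inhibition at least 30% at 10 µM, raw YFP signal under a set limit, fluorescence ratio 0.5 to 1.5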;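 also: 0% = enzyme with DMSO and 100% = no enzyme wells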
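Test system: human SENP1 catalytic domain; medium: Tris pH 8 buffer plus EDTA, NaCl, BME, BSA, NP40, catalase; incubation: 50 min reaction at room temperature; technique: FRET, CFP and YFP emission; controls: no-enzyme low control and enzyme-plus-DMSO high control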
FAS-TE inh: FAS thioesterase domain inhibitors, primary screen, biochemical, fluorescence intensity, uHTS; Fatty acid synthase (Homo sapiens), P49327; recombinant FAS-TE, OMFH fluorogenic substrate, fluorescence endpoint; inhibition, % at 15 µM; hit rate 0.67% among 360,000;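 active = compounds whose normalised, plate-corrected inhibition of enzyme fluorescence in the single-dose primary screen is 50% or more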;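 also: 0% = DMSO with enzyme and 100% = substrate without enzyme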
Arr AP2 block: inhibitors of beta-arrestin/AP2 binding, primary screen, biochemical, GPCR trafficking, flow cytometry. inhibition, % at 10 µM. AID 504490, 2011. FITC-arrestin peptide / GST-AP2 beads; AP2 beta2 appendage carries R879A mutation. beta-arrestin 1 C-terminal peptide binding to AP2 beta2-adaptin appendage (human). hit rate 0.31% among 340,000;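 active = inhibition above a set limit, near 3 SD of compounds lacking own fluorescence, cut at about 54% in these data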;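 also: plate controls were DMSO wells for no effect and 5 µM unlabelled arrestin peptide for full effect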
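System: GST-AP2 R879A glutathione beads | Also added: FITC-arrestin peptide, 50 nM | Times: 12 min plus 1 h, RT | Signal: Bead flow cytometry, FITC channel | Buffer or medium: PBS with 0.05% Tween 20 and 0.1% BSA | Read-out basis: Percent drop in bead-associated FITC signal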
GRIN3A LBD mod: binders of NR3A ligand-binding domain, primary screen, biophysical, differential scanning fluorimetry, uHTS. NR3A LBD differential scanning fluorimetry, Tm shift; 0% = protein alone, 100% = glycine-bound protein. Tm shift relative to glycine control, % at 25 µM. hit rate 2.5% among 340,000. AID 1259313, 2017;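 active = melting temperature shift of at least 10% of the positive control shift, at one fixed dose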
Cardio protect: cardioprotection against H2O2-induced cell death, primary screen, uHTS, H9c2 cells, ATPLite luminescence | H9c2 cardiomyocytes, H2O2 injury protection, 2 h | protection from H2O2 cell death, % at 20 µM | hit rate 0.63% among 360,000 | AID 588492, 2011;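 active = compounds giving at least 50% protection of heart cells from peroxide-induced death in the single-dose screen, raw or plate-pattern-corrected value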;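 also: 0% = DMSO wells with peroxide and 100% = DMSO wells without peroxide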
Starred values were filed as active, the others as inactive; . = no result shown.

SMILES	hiPSC survival	SENP1 FRET inh	FAS-TE inh	Arr AP2 block	GRIN3A LBD mod	Cardio protect
CCOC(=O)[C@H]1[C@H]2COc3cc(OC)ccc3[C@@H]2N2C(=O)c3cc(F)ccc3NC(=O)[C@@]12C	-0.7	1.2	0.9	33.4	-0.6	2.9
CCCNC(=O)C1(C)CCN(C(=O)c2ccc(OC(F)F)cc2)C1 (stereo not drawn)	0.9	0.1	-8.1	.	.	3.8
O=C(CSc1nc(C(F)(F)F)cc(=O)[nH]1)N1CCC(Cc2ccccc2)CC1	0.3	0.7	-4.5	4.0	12.8*	-5.5
COc1cccc(Nc2ccc(Nc3cccc(OC)c3)nn2)c1	1.0	-2.2	13.4	-7.0	33.4*	-9.8
COc1ccc([C@H]2C[C@@H](O)[C@H](n3cc(C4CC4)nn3)CN2C(=O)C2CCCCC2)cc1	-2.3	0.2	-7.5	.	.	9.8
CCN(CC)CCN1C(=O)c2ccccc2NC1c1ccc(F)cc1 (stereo not drawn)	0.4	-8.6	-5.6	-3.2	-2.1	5.9
C#CCn1cc2c(c1-c1ccccc1)c(=O)n(C)c(=O)n2C	-2.3	-0.7	-6.7	.	.	-21.1
COCCN1C(=O)C(O)=C(C(C)=O)C1c1ccc(OC)c(OC)c1 (stereo not drawn)	0.8	-1.0	-8.3	0.4	-0.2	-6.1
O=C(Nc1ccc(F)cc1)Nc1ccc(Cl)cn1	-3.9	3.0	-4.6	-6.2	-16.4	-11.2
O=C(Nc1nc2ccccc2s1)c1ccc2sc([C@H]3C[C@H](O)[C@@H](CO)O3)nc2c1	0.1	2.1	-9.0	.	.	25.9
COc1ccc(NC(=O)c2cc(-c3ccccc3O)n[nH]2)cc1Cl	-0.6	0.8	-5.1	-10.1	26.0*	-4.0
O=C(Nc1cccc(-c2csc(Nc3ccccc3)n2)c1)c1cc([N+](=O)[O-])cc(C(F)(F)F)c1	3.8	-0.2	4.1	11.5	7.9	3.8
CC1(C(=O)N2Cc3ccccc3C2)CCN1C(=O)C1(c2ccc(Cl)cc2)CC1 (stereo not drawn)	1.8	-0.8	3.6	.	.	1.1
C[C@@H]1CN([C@H](C)CO)S(=O)(=O)c2ccc(C3=CCCCC3)cc2O[C@H]1CN(C)C(=O)Cc1cccnc1	-0.5	2.0	1.7	.	.	1.8
COc1cc(-c2ccc3c(=O)c4ccccc4sc3c2)cc(OC)c1OC	-0.3	0.6	10.7	8.1	1.6	-5.6
COc1ccccc1C(=O)Nc1ccc(Br)c2cccnc12	0.8	0.6	20.1	-7.5	21.1*	-10.3
COC(=O)[C@]12CCCCC=C1N(CCC1=CCCCC1)C(=O)[C@H](CC(=O)NCCCCc1ccccc1)C2	-0.1	2.8	12.6	.	.	.
O=C(N/N=C/c1c[nH]c2ccccc12)c1ccc(Cl)cc1	-0.5	-2.3	0.6	6.8	37.4*	-6.6
COc1ccc(/C=C/C(=O)NCC(=O)N/N=C(/C)c2ccco2)cc1	0.2	1.2	-5.4	18.3	13.7*	-1.4
O=C(N/N=C/c1c[nH]c2ccccc12)C1CC1(c1ccccc1)c1ccccc1 (stereo not drawn)	1.5	-2.7	24.9	8.3	13.0*	-29.7
O=C(O)c1ccccc1C(=O)Nc1nc(-c2ccc3ccccc3c2)cs1	0.1	1.6	0.1	37.8	-9.1	-1.5
COC(=O)C12OCC34C(CC5C(C)=C(O)C(=O)CC5(C)C3C(O)C1O)OC(=O)C(OC(=O)C=C(C)C)C24 (stereo not drawn)	-1.9	2.2	-10.8	-1.4	14.0*	2.8
O=C(CSc1ccc(-c2nc3ccccc3[nH]2)cn1)Nc1ccc(S(=O)(=O)N2CCCC2)cc1	-1.0	-1.4	22.1	2.2	28.5*	8.5
COc1cccc(/C=N/NC(=O)CNC(=O)COc2ccccc2)c1O	-0.4	-3.8	2.2	24.2	-1.3	29.1
CCOC(=O)COc1ccccc1/C=N\NC(=O)c1cc2c(ccc3ccccc32)o1	1.0	-1.3	23.5	2.7	0.2	49.6
SMILES	hiPSC survival	SENP1 FRET inh	FAS-TE inh	Arr AP2 block	GRIN3A LBD mod	Cardio protect
Cc1csc(N(C(=O)c2cccc(S(=O)(=O)N(C)C)c2)c2ccccc2)n1	8.1	-1.1	10.3	36.5	12.2*	-0.5
Cc1ccc2nc(N(CCN(C)C)C(=O)c3ccc4ccccc4c3)sc2c1	0.1	1.8	18.9	24.6	11.9*	3.6
CCOC(=O)c1cc(CN2CCOCC2)oc1-c1ccccc1	0.2	-0.9	-3.7	7.5	10.2*	9.5
O=C(N/N=C/c1ccc(O)c(Br)c1)c1cc2c(ccc3ccccc32)o1	0.1	45.4	0.8	44.8	35.3*	6.9
CC(=O)c1cccc(-c2ccnc3c2CC(C(=O)Nc2ccccc2)O3)c1 (stereo not drawn)	-2.8	-1.6	7.6	.	.	-0.7
CCCNC(=O)C1(C)CCN(C(=O)c2c(F)ccc(C)c2F)C1 (stereo not drawn)	0.3	2.9	-5.2	.	.	-7.3
COc1ccc(NC(=O)/C=C/c2cccc(Br)c2)cn1	-0.4	-8.9	3.6	30.4	32.6*	1.8
COc1cc([N+](=O)[O-])cc(/C=C2/SC(=S)N(Cc3ccccc3)C2=O)c1O	-0.5	78.9*	24.7	28.2	4.7	-21.1
O=C(/C=C1\SC(=O)N(CC(=O)Nc2ccc(F)cc2)C1=O)Nc1ccc(Cl)cc1	0.1	10.1	-4.4	1.2	27.2*	0.3
CCCCNC(=O)CC1N=C2c3ccccc3N=C(SCC(=O)Nc3ccccc3C)N2C1=O (stereo not drawn)	-0.9	3.2	-1.2	-1.0	17.6*	-0.6
Cc1[nH]c2ccccc2c1C(=O)C(=O)NCc1nnnn1-c1ccc(F)cc1	1.0	2.3	-6.5	.	.	-1.1
CC12CCCc3c(O)cc(=O)n(c31)-c1ccccc12 (stereo not drawn)	-1.9	1.0	-13.6	4.0	21.3*	3.1
Cc1ncc(CO)c2c1Oc1nc(-c3ccccc3)nc(SCC(=O)N3CCCCC3)c1C2	1.4	-5.0	-0.3	1.6	-1.2	74.4*
CC1(C(=O)NS(=O)(=O)c2ccc(F)cc2F)CCN1C(=O)C/C=C/c1ccccc1 (stereo not drawn)	-1.2	-2.8	-6.0	.	.	11.4
Cc1cc(-n2c(SCC(=O)NCc3cccs3)nc3n[nH]c(C)c3c2=N)ccc1Cl	1.5	0.0	-2.1	-9.7	4.3	-3.9
CCCCN1C(=O)C(CC(=O)NCc2cccc3ccccc23)CC(C(=O)N(C(C)C)C(C)C)=C1C (stereo not drawn)	-0.3	-2.4	10.0	.	.	.
O=C(NCC1OCCc2ccccc21)c1ccc(NC(=O)c2cccc(Br)c2)cc1 (stereo not drawn)	2.3	-0.3	-1.4	-4.0	28.1*	1.1
Nc1cc(=O)nc2cn[nH]n12	0.2	-0.7	-4.9	.	.	-9.9
O=C(Nc1cccc(S(=O)(=O)Nc2ccccc2Cl)c1)c1ccc(N2CCCC2)c([N+](=O)[O-])c1	0.4	-0.3	32.2	10.4	10.8*	-0.5
CC1(C(=O)NS(=O)(=O)c2ccc(C#N)cc2)CCN1C(=O)c1cccc(F)c1 (stereo not drawn)	0.6	0.5	-3.4	.	.	2.0
O=C(O)/C=C/c1cn(-c2ccccc2)nc1-c1ccc2c(c1)OCCO2	0.4	1.9	-5.1	29.9	-3.0	1.6

Screens from PubChem BioAssay.
